{"data": "Assay results gathered from unrelated publications", "target": "Homeodomain-interacting protein kinase 4 (HIPK4, Homo sapiens, UniProt Q8NE63)", "Sequence (Q8NE63 1-616, as in one of the studies)": "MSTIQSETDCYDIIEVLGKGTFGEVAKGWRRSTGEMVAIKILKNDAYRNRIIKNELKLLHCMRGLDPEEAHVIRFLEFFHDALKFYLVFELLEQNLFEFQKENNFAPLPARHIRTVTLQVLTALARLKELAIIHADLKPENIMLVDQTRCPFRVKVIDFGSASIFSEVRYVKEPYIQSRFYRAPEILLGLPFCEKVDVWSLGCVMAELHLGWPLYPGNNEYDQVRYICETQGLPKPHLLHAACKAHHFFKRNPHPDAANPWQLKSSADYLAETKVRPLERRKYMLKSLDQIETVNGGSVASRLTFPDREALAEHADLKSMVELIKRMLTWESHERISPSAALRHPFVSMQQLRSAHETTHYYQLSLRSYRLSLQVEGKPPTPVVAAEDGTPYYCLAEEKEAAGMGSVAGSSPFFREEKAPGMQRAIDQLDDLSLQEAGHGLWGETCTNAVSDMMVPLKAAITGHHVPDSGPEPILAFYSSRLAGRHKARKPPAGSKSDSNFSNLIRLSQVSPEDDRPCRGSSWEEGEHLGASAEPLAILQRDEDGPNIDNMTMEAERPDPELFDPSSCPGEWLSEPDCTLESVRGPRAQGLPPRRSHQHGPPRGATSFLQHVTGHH", "note": "Each line is one published result; the experiments were not run side by side."}
{"SMILES": "CCCCC(=O)Nc1ccc(-c2ccc3ncn(CCC)c(=O)c3c2)cn1", "test": "binding, competition with immobilised ligand", "setting": "0.5 µM", "endpoint": "remaining binding", "result": "66%"}
{"SMILES": "CC#CC(=O)N1CCC[C@H]1c1nc(-c2ccc(C(=O)Nc3ccccn3)cc2)c2c(N)nccn12", "test": "enzyme activity, inhibitor", "setting": "1 µM", "endpoint": "inhibition", "result": "0%"}
{"SMILES": "C#Cc1cc(-c2cc(Nc3nc(N[C@@H](C)c4ccc(F)cn4)ncc3Cl)n[nH]2)ccc1C=O", "test": "enzyme activity, inhibitor", "setting": "0.2 µM", "endpoint": "inhibition", "result": "4.92%"}
{"SMILES": "CC(C)S(=O)(=O)c1ccc2nccc(Nc3ccc4sc(C5CCCC5)nc4c3)c2c1", "test": "enzyme activity, inhibitor", "setting": "1 µM", "endpoint": "activity vs control", "result": "98%"}
{"SMILES": "CN1CCN(C(=O)c2ccc(NC(=O)Nc3ccc(N(C)c4ccnc(Nc5ccc(CS(C)(=O)=O)cc5)n4)cc3)cc2)CC1", "test": "binding, competition with immobilised ligand", "setting": "1 µM", "endpoint": "remaining binding", "result": "74%"}
{"SMILES": "CO[C@@H]1[C@H](N(C)C(=O)c2ccccc2)C[C@H]2O[C@]1(C)n1c3ccccc3c3c4c(c5c6ccccc6n2c5c31)C(=O)NC4", "test": "enzyme activity, inhibitor", "setting": "1 µM", "endpoint": "inhibition", "result": "23%"}
{"SMILES": "C1=C/COCc2cc(ccc2OCCN2CCCC2)Nc2nccc(n2)-c2cccc(c2)COC/1", "test": "binding", "setting": "0.1 µM", "endpoint": "remaining binding", "result": "2.3%"}
{"SMILES": "C[C@H]1CC[C@H](n2c3cnccc3c3cnc(Nc4ccc5c(n4)CCN(C(=O)CO)C5)nc32)CC1", "test": "binding, competition with immobilised ligand", "setting": "1 µM", "endpoint": "remaining binding", "result": "56%"}
